Results on two compounds are retold here after ChEMBL document CHEMBL3526063, “Metabolism and pharmacokinetics of JM6 in mice: JM6 is not a prodrug for Ro-61-8048” (Drug Metab Dispos, 2012).

The nature of series [1]: Tmax in C57BL/6N mouse treated with JM6 (containing <0.4% Ro-61-8048) at 9.5 mg/kg, po and Ro-61-8048 at 0.05 mg/kg, po drugs administered via gavage by LC-MS/MS analysis. Format: ADME, organism-based. The settings on record: in vivo, in the assay text read “0.5 mg/kg” for “0.05 mg/kg”. The essentials: (§1)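 Male C57BL/6N mice dosed by oral gavage (10 mL/kg) as fine suspensions in 10% hydroxypropyl-β-cyclodextrin in 50 mM phosphate buffer pH 7; dose formulations verified by LC-MS/MS. Plasma analysed by LC-MS/MS; composite non-compartmental parameters from mean concentrations (n=3 per time point), C0 set to zero. %F = dose-normalised po AUCinf over dose-normalised iv AUCinf, only within linear range.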

Series [2] has as its system Mus musculus. The experiment in a line: Dose normalised AUC in C57BL/6N mouse treated with JM6 (containing <0.4% Ro-61-8048) at 9.5 mg/kg, po and Ro-61-8048 at 0.05 mg/kg, po drugs administered via gavage by LC-MS/MS analysis. Format: ADME, organism-based. The settings on record: in vivo, in the assay text read “0.5 mg/kg” for “0.05 mg/kg”. In short, it runs like this:
(§2)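 Male C57BL/6N mice were dosed by oral gavage at 10 mL/kg with a fine suspension in 10% hydroxypropyl-β-cyclodextrin in 50 mM phosphate buffer, pH 7. Plasma was taken at non-serial time points (n=3 per time point), extracted with 0.1% formic acid in acetonitrile containing diclofenac as internal standard, and quantified by UPLC-MS/MS. Composite non-compartmental parameters came from mean concentrations; AUClast by linear trapezoid, kel from at least three terminal points.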

The subject of series [3] is Mus musculus. The series is described as follows: Dose normalised AUC in C57BL/6N mouse treated with JM6 (containing <0.4% Ro-61-8048) at 9 mg/kg, po and Ro-61-8048 at 1 mg/kg, po drugs administered via gavage by LC-MS/MS analysis. The settings on record: in vivo. It counts as ADME, organism-based. The essentials: as §2
Series [4] can be described thus: AUClast in C57BL/6N mouse treated with JM6 (containing <0.4% Ro-61-8048) at 25 mg/kg, po and Ro-61-8048 at 0.05 mg/kg, po drugs administered via gavage by LC-MS/MS analysis. It counts as ADME, organism-based. Also on record: dose 25 mg/kg, route oral, time 0 - last. The settings on record: plasma. The essentials: as §2
Series [5] deals with Mus musculus. The series is described as follows: Dose normalised Cmax in C57BL/6N mouse treated with JM6 (containing <0.4% Ro-61-8048) at 50 mg/kg, po and Ro-61-8048 at 0.05 mg/kg, po drugs administered via gavage by LC-MS/MS analysis. It counts as ADME, organism-based. The settings on record: in vivo. In short, it runs like this: as §2
Series [6] in a line: Hepatic extraction ratio in human Hepatocyte at 1 uM after 10 to 90 mins by LC-MS/MS analysis. Format: ADME, cell-based. The conditions noted are these: hepatocytes, read-out: ERH.
Series [7] can be described thus: Half life in C57BL/6N mouse treated with JM6 (containing <0.4% Ro-61-8048) at 9.5 mg/kg, po and Ro-61-8048 at 0.05 mg/kg, po drugs administered via gavage by LC-MS/MS analysis. The settings on record: in vivo, in the assay text read “0.5 mg/kg” for “0.05 mg/kg”. Format: ADME, organism-based. The essentials:
as §2

Series [8] in a line: Hepatic extraction ratio in mouse Hepatocyte at 1 uM after 10 to 90 mins by LC-MS/MS analysis. It counts as ADME, cell-based. The settings on record: hepatocytes, read-out: ERH.
Series [9] concerns Mus musculus. The series is described as follows: Dose normalised Cmax in C57BL/6N mouse treated with JM6 (containing <0.4% Ro-61-8048) at 9.5 mg/kg, po and Ro-61-8048 at 0.05 mg/kg, po drugs administered via gavage by LC-MS/MS analysis. The conditions noted are these: in vivo, in the assay text read “0.5 mg/kg” for “0.05 mg/kg”. It counts as ADME, organism-based. The essentials:
as §2

Series [10] concerns MDR1. The experiment in a line: Apparent permeability from apical to basolateral side in MDCK2-MDR1 cells at 10 uM after 1 hr by LC-MS/MS analysis. The settings on record: dog, MDCK-MDR1. It counts as ADME, cell-based, Canis lupus familiaris, MDCK-II. In short, it runs like this: (§3)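 MDCKII wild-type or MDR1 monolayers were grown 3 days on Transwells after seeding at 2×10^5 cells/well. Compound at 10 µM in HBSS with 25 mM HEPES, pH 7.4, was added apically or basolaterally in duplicate, with Lucifer Yellow as an integrity marker (wells above 100 nm/s rejected).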

Series [11] is described as follows: AUC(infinity) in C57BL/6N mouse treated with JM6 (containing <0.4% Ro-61-8048) at 10 mg/kg, po and Ro-61-8048 at 0.05 mg/kg, po drugs administered via gavage by LC-MS/MS analysis. Format: ADME, organism-based. Also on record: dose 10 mg/kg, route oral, time infinity. The settings on record: plasma. In short, it runs like this: as §2
Series [12] deals with Mus musculus. The series is described as follows: Dose normalised Cmax in C57BL/6N mouse treated with JM6 (containing <0.4% Ro-61-8048) at 9 mg/kg, po and Ro-61-8048 at 1 mg/kg, po drugs administered via gavage by LC-MS/MS analysis. Format: ADME, organism-based. The settings on record: in vivo. The essentials: as §2
The nature of series [13]: Cmax in C57BL/6N mouse treated with JM6 (containing <0.4% Ro-61-8048) at 9 mg/kg, po and Ro-61-8048 at 1 mg/kg, po drugs administered via gavage by LC-MS/MS analysis. It counts as ADME, organism-based. Also on record: dose 9 mg/kg, route oral. The conditions noted are these: in vivo. In short, it runs like this: as §2
The subject of series [14] is MDR1. The experiment in a line: Efflux ratio of permeability from basolateral to apical side over apical to basolateral side in MDCK2-MDR1 cells at 10 uM after 1 hr by LC-MS/MS analysis. Format: ADME, cell-based, Canis lupus familiaris. The settings on record: dog, MDCK-MDR1. In short, it runs like this:
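MDCKII wild-type and MDR1 cells grown on Transwells 3 days at 2×10^5 cells/well. Compound 10 μM in HBSS with 25 mM HEPES pH 7.4, added apical or basolateral in duplicate, 1 h at 37 °C. Lucifer Yellow monitored monolayer integrity; wells above 100 nm/s rejected. Both chambers sampled, LC-MS/MS; Papp A>B and B>A, ratio B>A:A>B.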

Series [15] concerns Mus musculus. The series is described as follows: Dose normalised AUC in C57BL/6N mouse treated with JM6 (containing <0.4% Ro-61-8048) at 50 mg/kg, po and Ro-61-8048 at 0.05 mg/kg, po drugs administered via gavage by LC-MS/MS analysis. It counts as ADME, organism-based. The conditions noted are these: in vivo. In short, it runs like this:
as §2

A short description of series [16]: Apparent permeability from basolateral to apical side in MDCK2 cells at 10 uM after 1 hr by LC-MS/MS analysis. Format: ADME, cell-based, Canis lupus familiaris, MDCK-II. The settings on record: dog. In short, it runs like this: as §3
Series [17] can be described thus: Tmax in C57BL/6N mouse treated with JM6 (containing <0.4% Ro-61-8048) at 9 mg/kg, po and Ro-61-8048 at 1 mg/kg, po drugs administered via gavage by LC-MS/MS analysis. Format: ADME, organism-based. The conditions noted are these: in vivo. In short, it runs like this:
as §1

Series [18] in a line: Apparent permeability from apical to basolateral side in MDCK2 cells at 10 uM after 1 hr by LC-MS/MS analysis. It counts as ADME, cell-based, Canis lupus familiaris, MDCK-II. The settings on record: dog. In short, it runs like this:
as §3

Series [19] has as its target Kynurenine 3-monooxygenase (Homo sapiens, UniProt O15229). The experiment in a line: Inhibition of human KMO assessed as 3-hydroxykynurenine formation preincubated for 5 mins using 100 uM kynurenine as substrate by LC-MS/MS analysis. The essentials:
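Liver mitochondrial KMO preparation (mouse C57 BL/6J, rat Wistar, human) at 0.3 mg protein/mL in 100 mM potassium phosphate pH 7.4 with 200 µM NADPH, 0.4 U/mL G6PDH, 3 mM glucose 6-phosphate. Compound pre-incubated 5 min at 25°C, then 100 µM kynurenine added; 40 min (rodent) or 60 min (human). Stopped with TCA; 3-hydroxykynurenine by LC-MS/MS. IC50 from 8-point 3-fold dilutions (top 3 or 30 µM), triplicates, n≥2 runs.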

A short description of series [20]: Tmax in C57BL/6N mouse treated with JM6 (containing <0.4% Ro-61-8048) at 10 mg/kg, po and Ro-61-8048 at 0.05 mg/kg, po drugs administered via gavage by LC-MS/MS analysis. Format: ADME, organism-based. The settings on record: in vivo. The essentials:
as §1

pIC50: −log10 of the molar value. Bounds are passed on as bounds.

One may read the Tmax as the time from dosing to the highest level. The AUC(0-t) is exposure summed from dosing to a finite time, without extrapolation to infinity. The low end stands for low exposure, the high end for high exposure. One may read the half-life as how long it takes for the measured level to halve. Higher therefore signals slow decline. One may read the Papp A→B as how fast a substance crosses the layer from the apical side. One may read the AUC(0-inf) as the area under the concentration-time curve extrapolated to infinity. A low value points to less exposure. By Cmax is commonly meant the highest concentration seen after dosing. As a reminder, the efflux ratio is a quotient of directional permeabilities that is used to spot active efflux. A word on the Papp B→A: it is the apparent permeability from the basolateral to the apical side of a cell layer. As usually defined, the pIC50 is the IC50 on a negative log10 scale, so that one unit is a factor of ten. For orientation: Papp means a coefficient for how fast a substance crosses the barrier.

Kynurenine 3-monooxygenase, sequence (O15229 whole entry): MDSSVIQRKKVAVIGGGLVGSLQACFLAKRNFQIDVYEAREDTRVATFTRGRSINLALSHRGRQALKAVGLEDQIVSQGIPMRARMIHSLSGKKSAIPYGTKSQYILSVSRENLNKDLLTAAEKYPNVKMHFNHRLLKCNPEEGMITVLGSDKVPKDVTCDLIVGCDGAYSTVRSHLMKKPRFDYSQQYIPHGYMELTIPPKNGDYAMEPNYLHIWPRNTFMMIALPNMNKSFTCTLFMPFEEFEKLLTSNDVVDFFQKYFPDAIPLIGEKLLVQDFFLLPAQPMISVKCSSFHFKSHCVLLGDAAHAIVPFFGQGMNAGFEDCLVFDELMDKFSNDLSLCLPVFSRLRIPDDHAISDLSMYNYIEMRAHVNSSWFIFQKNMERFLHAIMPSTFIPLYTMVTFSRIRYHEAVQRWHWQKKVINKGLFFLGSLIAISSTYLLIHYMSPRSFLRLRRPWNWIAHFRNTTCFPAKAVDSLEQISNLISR

For the compound `COc1ccc(S(=O)(=O)Nc2nc(-c3cccc([N+](=O)[O-])c3)cs2)cc1OC`, the Tmax in [1] worked out at 30 min; in series [17], 30 min; in series [20], 60 min. Moreover, the AUC/dose in series [2] was found to be 110000 nM·kg·h/mg; in series [3] it was 140000 nM·kg·h/mg; in [15], 160000 nM·kg·h/mg. The compound further displayed an AUC(0-t) in series [4] of 8.4 µM·h. In addition, the results for the Cmax/dose in [5], in [9] and in series [12] were 160 µM, 18 µM and 21 µM, respectively. In addition, the hepatic extraction ratio at 1 µM in series [6] is 0.8; in [8], under 0.5. This compound gave a half-life in [7] of 414 min. Moreover, the values for the Papp A→B at 1 h, 10 µM in [10] and in series [18] (MDCK) were 10 ×10⁻⁶ cm/s and 17 ×10⁻⁶ cm/s, respectively. This compound yielded an AUC(0-inf) in series [11] of 5.2 µM·h. The compound further registered a Cmax in [13] of 17 µM. For the same compound, the efflux ratio at 1 h, 10 µM in series [14] came out at 3.2. In addition, in [16] (MDCK), the Papp B→A at 1 h, 10 µM came to 13 ×10⁻⁶ cm/s. Moreover, the pIC50 in series [19] is 6.77.

With `COc1ccc(S(=O)(=O)Nc2nc(-c3cccc([N+](=O)[O-])c3)c(CN3CCCCC3)s2)cc1OC`, the Tmax in series [1], in [17] and in series [20] was 30 min each time. For the same compound, the AUC/dose stood at 160 nM·kg·h/mg in series [2], 130 nM·kg·h/mg in series [3] and 190 nM·kg·h/mg in [15]. This compound displayed an AUC(0-t) in series [4] of 4.8 µM·h. Besides, the figures for the Cmax/dose in [5], in [9] and in series [12] were 0.19 µM, 0.15 µM and 0.11 µM, respectively. The hepatic extraction ratio at 1 µM in series [6] stood at 0.67; in series [8], 0.83. For the same compound, the half-life in [7] is 54 min. Further, in series [10], the Papp A→B at 1 h, 10 µM is 0.72 ×10⁻⁶ cm/s. Besides, the AUC(0-inf) in [11] worked out at 1.3 µM·h. The compound further registered a Cmax in series [13] of 1 µM. For the same compound, the efflux ratio at 1 h, 10 µM in series [14] was determined as 60. Further, the Papp came to 0.53 ×10⁻⁶ cm/s in series [16] (mdck-ii, 1 h, 10 µM) and 4.7 ×10⁻⁶ cm/s in series [18] (mdck-ii, 1 h, 10 µM). Further, the pIC50 in [19] is 4.96.
